T1: Rap1 (Homo sapiens, UniProt P62834, G12V)
T1 sequence (P62834 1-184 G12V): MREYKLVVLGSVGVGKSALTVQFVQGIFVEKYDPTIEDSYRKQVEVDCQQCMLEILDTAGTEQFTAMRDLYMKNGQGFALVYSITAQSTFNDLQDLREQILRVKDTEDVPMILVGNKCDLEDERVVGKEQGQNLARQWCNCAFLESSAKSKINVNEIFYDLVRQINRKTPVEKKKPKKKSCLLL


Assays:
Rap1 = target: T1, Rap1; test: Pull-down of HA-Rap1V12 from HEK293 cell lysates by GST-KRIT1 F123 variants; assay type: binding
Procedure, shortened: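 HEK293 cells were transfected (Lipofectamine Plus) with HA-Rap1A(G12V) cDNA, then lysed after 24 h in cold 50 mM Tris-HCl pH 7.4, 150 mM NaCl, 0.5% NP-40, 5 mM MgCl2 plus protease inhibitors. Bead-immobilized GST-KRIT1 FERM variants (WT or L717,721A; 10 µg) were incubated with 350 µg clarified lysate overnight at 4°C. Beads were washed, run on 4–20% SDS-PAGE and immunoblotted with monoclonal anti-HA (1:4,000).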

HEG1-C19 peptide = HEG1-C19 peptide (Homo sapiens, UniProt Q9ULI3); test: Affinity chromatography of KRIT1 FERM variants on HEG1-C19 peptide matrix; assay type: binding; details: GFP-KRIT1 FERM from HEK293 cell lysates
Procedure, shortened: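 Pull-down: human HEG1 C19 cytoplasmic tail model protein (His6, N-terminal in vivo biotinylation tag, E. coli-expressed) immobilized on beads; 10 µg added to 350 µg clarified lysate of HEK293 transfected 24 h with GFP-KRIT1 FERM WT or L717,721A; lysis in 50 mM Tris-HCl pH 7.4, 150 mM NaCl, 0.5% NP-40, 5 mM MgCl2 plus protease inhibitors; 4°C overnight; washed, 4–20% SDS-PAGE, anti-GFP immunoblot; three experiments.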

interaction with Rap1 (Rap1) | binding to the HEG1-C19 peptide (HEG1-C19 peptide) | Molecule
does not bind to Rap1 |  | GST-KRIT1 F123(R452E) (protein, left off: GST, end not stated, kept) EKVRIYRMDGSYRSVELKHGNNTTVQQIMEGMELSQETQQYFTIWICSENLSLQLKPYHKPLQHVRDWPEILAELTNLDPQRETPQLFLRRDVRLPLEVEKQIEDPLAILILFDEARYNLLKGFYTAPDAKLITLASLLLQIVYGNYESKKHKQGFLNEENLKSIVPVTKLKSKAPHWTNRILHEYKNLSTSEGVSKEMHHLQRMFLQNCWEIPTYGAAFFTGQIFTKASPSNHKVIPVYVGVNIKGLHLLNMETKALLISLKYGCFMWQLGDTDTCFQIHSMENKMSFIVHTKQAGLVVKLLMKLNGQLMPTER
 | markedly reduced binding | KRIT1(L717,721A): human KRIT1 Leu717/Leu721 to Ala mutant, used as FERM domain or full-length protein (protein, left off: GST, end not stated, kept) EKVRIYRMDGSYRSVELKHGNNTTVQQIMEGMRLSQETQQYFTIWICSENLSLQLKPYHKPLQHVRDWPEILAELTNLDPQRETPQLFLRRDVRLPLEVEKQIEDPLAILILFDEARYNLLKGFYTAPDAKLITLASLLLQIVYGNYESKKHKQGFLNEENLKSIVPVTKLKSKAPHWTNRILHEYKNLSTSEGVSKEMHHLQRMFLQNCWEIPTYGAAFFTGQIFTKASPSNHKVIPVYVGVNIKGLHLLNMETKALLISLKYGCFMWQLGDTDTCFQIHSMENKMSFIVHTKQAGAVVKALMKLNGQLMPTER
